What was measured:
[1] = target: Phosphatidylinositol 4,5-bisphosphate 3-kinase catalytic subunit beta isoform (Homo sapiens, UniProt P42338); assay: Inhibition of PI3Kbeta (unknown origin) using diC8 PIP2 as substrate after 60 mins by ADP-glo assay
[2] = target: T1, Phosphatidylinositol 4,5-bisphosphate 3-kinase catalytic subunit delta isoform (Homo sapiens, UniProt O00329); assay: Inhibition of PI3Kdelta (unknown origin) using diC8 PIP2 as substrate after 120 mins by ADP-glo assay
T1 sequence (O00329 whole entry): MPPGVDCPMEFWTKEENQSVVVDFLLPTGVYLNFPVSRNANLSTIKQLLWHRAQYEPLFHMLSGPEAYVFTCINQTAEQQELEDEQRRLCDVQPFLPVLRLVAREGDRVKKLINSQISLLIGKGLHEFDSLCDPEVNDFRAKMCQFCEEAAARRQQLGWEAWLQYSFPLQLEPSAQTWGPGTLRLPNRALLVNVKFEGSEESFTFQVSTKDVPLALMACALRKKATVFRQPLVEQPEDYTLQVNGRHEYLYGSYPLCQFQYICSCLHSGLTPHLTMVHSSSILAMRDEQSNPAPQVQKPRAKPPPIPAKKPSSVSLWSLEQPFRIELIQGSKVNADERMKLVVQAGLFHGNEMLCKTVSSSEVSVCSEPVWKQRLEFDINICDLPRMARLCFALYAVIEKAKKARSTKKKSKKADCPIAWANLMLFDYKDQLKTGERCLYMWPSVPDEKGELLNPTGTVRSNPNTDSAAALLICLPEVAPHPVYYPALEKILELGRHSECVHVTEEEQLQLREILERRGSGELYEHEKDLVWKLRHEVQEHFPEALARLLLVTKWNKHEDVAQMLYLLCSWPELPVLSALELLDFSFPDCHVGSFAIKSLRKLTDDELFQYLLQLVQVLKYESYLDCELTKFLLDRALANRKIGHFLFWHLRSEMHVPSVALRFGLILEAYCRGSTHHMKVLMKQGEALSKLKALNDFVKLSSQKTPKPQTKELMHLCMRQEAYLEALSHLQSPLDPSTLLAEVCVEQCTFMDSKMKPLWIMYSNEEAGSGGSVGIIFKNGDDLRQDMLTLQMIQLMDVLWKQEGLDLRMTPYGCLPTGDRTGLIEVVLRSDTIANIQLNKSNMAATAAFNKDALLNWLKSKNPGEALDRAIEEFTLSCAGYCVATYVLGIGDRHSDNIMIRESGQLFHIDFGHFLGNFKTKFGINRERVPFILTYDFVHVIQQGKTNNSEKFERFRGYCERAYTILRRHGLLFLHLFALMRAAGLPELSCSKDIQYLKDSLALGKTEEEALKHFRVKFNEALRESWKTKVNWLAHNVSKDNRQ
In short: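 Delta isoform reacted 120 min in glycine-NaOH pH 8.5 buffer (50 mM KCl, 2.5 mM MgCl2, 1 mM DTT, 0.05% CHAPS) with 0.01 mM ATP and 0.05 mM diC8 PIP2; ADP formed detected by ADP-Glo (40 min) plus detection buffer (40 min) luminescence. Dundee profiling centre.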

[3] = target: Phosphatidylinositol 4,5-bisphosphate 3-kinase catalytic subunit alpha isoform (Homo sapiens, UniProt P42336); assay: Inhibition of PI3Kalpha (unknown origin) using diC8 PIP2 as substrate after 80 mins by ADP-glo assay
Sequence of Phosphatidylinositol 4,5-bisphosphate 3-kinase catalytic subunit alpha isoform (P42336 whole entry, canonical isoform): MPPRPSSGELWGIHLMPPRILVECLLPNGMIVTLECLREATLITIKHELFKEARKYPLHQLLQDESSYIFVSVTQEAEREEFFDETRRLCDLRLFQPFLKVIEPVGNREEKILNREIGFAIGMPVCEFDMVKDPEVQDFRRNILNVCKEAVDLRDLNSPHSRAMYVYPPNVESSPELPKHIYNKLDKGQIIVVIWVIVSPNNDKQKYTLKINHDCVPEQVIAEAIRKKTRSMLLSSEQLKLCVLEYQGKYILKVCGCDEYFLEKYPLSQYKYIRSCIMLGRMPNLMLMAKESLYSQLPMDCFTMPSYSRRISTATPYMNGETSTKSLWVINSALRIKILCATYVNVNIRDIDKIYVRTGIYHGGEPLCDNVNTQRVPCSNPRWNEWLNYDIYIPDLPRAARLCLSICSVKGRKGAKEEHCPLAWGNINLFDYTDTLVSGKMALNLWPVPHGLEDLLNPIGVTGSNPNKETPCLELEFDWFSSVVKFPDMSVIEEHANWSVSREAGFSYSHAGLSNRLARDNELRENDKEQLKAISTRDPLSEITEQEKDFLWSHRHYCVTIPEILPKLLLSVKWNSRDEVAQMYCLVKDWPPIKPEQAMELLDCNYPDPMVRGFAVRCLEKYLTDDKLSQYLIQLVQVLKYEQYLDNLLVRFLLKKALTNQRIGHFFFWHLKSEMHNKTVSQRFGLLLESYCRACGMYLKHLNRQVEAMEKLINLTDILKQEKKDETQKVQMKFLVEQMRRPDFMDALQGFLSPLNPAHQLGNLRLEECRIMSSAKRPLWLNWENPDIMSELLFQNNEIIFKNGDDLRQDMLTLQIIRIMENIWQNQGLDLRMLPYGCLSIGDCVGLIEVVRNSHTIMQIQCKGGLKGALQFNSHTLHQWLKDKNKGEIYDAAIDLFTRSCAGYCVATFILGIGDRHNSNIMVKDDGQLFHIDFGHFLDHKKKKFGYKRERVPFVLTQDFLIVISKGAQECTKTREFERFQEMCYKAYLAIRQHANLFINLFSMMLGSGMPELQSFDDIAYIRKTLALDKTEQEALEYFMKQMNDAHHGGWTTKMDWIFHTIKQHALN

Sequence of Phosphatidylinositol 4,5-bisphosphate 3-kinase catalytic subunit beta isoform (P42338 whole entry, canonical isoform): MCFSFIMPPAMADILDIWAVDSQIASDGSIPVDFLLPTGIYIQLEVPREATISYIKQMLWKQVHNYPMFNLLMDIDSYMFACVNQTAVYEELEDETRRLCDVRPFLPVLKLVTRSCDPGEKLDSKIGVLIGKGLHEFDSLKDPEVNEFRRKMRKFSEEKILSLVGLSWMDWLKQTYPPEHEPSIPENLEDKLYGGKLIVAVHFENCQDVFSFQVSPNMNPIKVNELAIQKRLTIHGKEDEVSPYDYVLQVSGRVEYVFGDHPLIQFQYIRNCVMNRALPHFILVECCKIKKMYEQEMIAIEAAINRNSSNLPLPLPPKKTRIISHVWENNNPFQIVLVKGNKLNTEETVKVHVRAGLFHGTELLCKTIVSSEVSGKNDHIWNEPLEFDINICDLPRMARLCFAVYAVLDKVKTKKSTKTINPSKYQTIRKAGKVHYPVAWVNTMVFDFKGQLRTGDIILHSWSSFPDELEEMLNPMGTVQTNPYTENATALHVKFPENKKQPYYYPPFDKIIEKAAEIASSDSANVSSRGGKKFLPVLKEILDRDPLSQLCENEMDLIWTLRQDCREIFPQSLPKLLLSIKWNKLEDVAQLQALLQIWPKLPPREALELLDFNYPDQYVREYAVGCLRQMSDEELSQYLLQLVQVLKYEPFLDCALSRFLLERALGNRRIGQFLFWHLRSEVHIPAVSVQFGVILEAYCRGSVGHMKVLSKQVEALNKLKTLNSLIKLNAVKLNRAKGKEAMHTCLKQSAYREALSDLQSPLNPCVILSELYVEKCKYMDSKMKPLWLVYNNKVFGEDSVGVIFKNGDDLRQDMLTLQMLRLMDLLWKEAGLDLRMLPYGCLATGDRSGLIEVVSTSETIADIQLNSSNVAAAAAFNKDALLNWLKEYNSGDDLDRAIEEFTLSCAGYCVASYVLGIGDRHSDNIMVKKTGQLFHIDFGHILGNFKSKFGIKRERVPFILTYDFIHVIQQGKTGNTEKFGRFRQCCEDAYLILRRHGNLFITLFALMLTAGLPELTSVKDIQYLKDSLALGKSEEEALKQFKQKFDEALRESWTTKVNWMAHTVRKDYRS

Question: For N#CCc1ccc(Nc2ncnc3ccc(-c4cccc([N+](=O)[O-])c4)cc23)cc1, which IC50 [1] is on record?
Answer: The IC50 was greater than 10 µM.

Question: What about the IC50 [2] of the same compound?
Answer: Its IC50 is greater than 10 µM.

Question: With N#CCc1ccc(Nc2ncnc3ccc(-c4cncc5ccccc45)cc23)cc1 as the compound, how does the IC50 [1] read?
Answer: Its IC50 is greater than 20 µM.

Question: For CC(=O)c1ccc(-c2ccc3ncnc(Nc4ccc(CC#N)cc4)c3c2)cc1, which IC50 [1] is on record?
Answer: Its IC50 is greater than 10 µM.

Question: And the IC50 [2]?
Answer: The IC50 was greater than 10 µM.

Question: How did the IC50 [1] turn out when N#CCc1ccc(Nc2ncnc3ccc(-c4ccncc4)cc23)cc1 was run?
Answer: The IC50 was greater than 10 µM.

Question: And the IC50 [2]?
Answer: The IC50 was greater than 10 µM.

Question: With N#CCc1ccc(Nc2ncnc3ccc(-c4ccc5[nH]ccc5c4)cc23)cc1 as the compound, how does the IC50 [1] read?
Answer: The IC50 was greater than 10 µM.

Question: What about the IC50 [2] of the same compound?
Answer: Its IC50 is greater than 10 µM.

Question: Which IC50 [1] does the source give for N#CCc1ccc(Nc2ncnc3ccc(-c4ccc5c(c4)OCCO5)cc23)cc1 here?
Answer: The IC50 was greater than 10 µM.

Question: And the IC50 [2]?
Answer: Its IC50 is greater than 10 µM.

Question: How did the IC50 [1] turn out when C=Cc1ccc(-c2ccc3ncnc(Nc4ccc(CC#N)cc4)c3c2)cc1 was run?
Answer: The IC50 was greater than 10 µM.

Question: And the IC50 [3]?
Answer: Its IC50 is greater than 10 µM.

Question: And the IC50 [2]?
Answer: The IC50 was greater than 10 µM.

Question: With N#CCc1ccc(Nc2ncnc3ccc(-c4ccc5c(c4)OCO5)cc23)cc1 as the compound, how does the IC50 [1] read?
Answer: The IC50 was greater than 10 µM.

Question: And the IC50 [2]?
Answer: Its IC50 is greater than 10 µM.
